Drawing on ChEMBL document CHEMBL1140433, “Design, synthesis, and evaluation of pharmacological properties of cinnamic derivatives as antiatherogenic agents” (2005), this text covers Activity for 15 molecules.

Type in all cases: functional, Homo sapiens
The test system of assay [1] is HMEC. Briefly: Ability to inhibit HMEC1-mediated LDL oxidation at 10 uM evaluated by TBARS formation in the presence of copper. Further details: scale not given: the % may be the effect or the level left. Summed up: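 Human plasma LDL (100 µg apoB/mL) was incubated with subconfluent HMEC-1 in serum-free RPMI-1640 with 1 µM Cu2+ for 6 h at 37 °C. Cells had been serum-starved for 24 h. Compound was added in DMSO just before oxidation, in duplicate. TBARS in the medium were measured fluorimetrically (Yagi), as % of cell-oxidized LDL without antioxidant. Mean of four determinations.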

In assay [2] the test system is HMEC. Briefly: Cytotoxic effect of LDL oxidized by HMEC1 cells at 10 uM by MTT assay expressed as percentage of viability in unstimulated control. Summed up: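 LDL (100 µg apoB/mL) was first oxidized by HMEC-1 for 6 h in RPMI with 1 µM Cu2+ and compound at 10 µM. This LDL then stayed on serum-starved HMEC-1 for a 24 h pulse. Viability was read by MTT as % of control cells in fresh RPMI without LDL or antioxidant. Mean of four determinations.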

In assay [3] the test system is HMEC. The assay can be described thus: Ability to inhibit HMEC1-mediated LDL oxidation at 10 uM evaluated by TBARS formation in the absence of copper. Further details: scale not given: the % may be the effect or the level left.
Assay [4] concerns HMEC. Briefly: Ability to inhibit HMEC1-mediated LDL oxidation at 100 uM evaluated by TBARS formation in the absence of copper. Also on record: scale not given: the % may be the effect or the level left.

For the molecule `COc1cc(/C=C/C(=O)NCCc2c[nH]c3ccccc23)ccc1O`, the figures for the Activity in assay [1] and in assay [2] were 9.6% and 93.6%, respectively.

`CC(C)(Sc1cc(C(C)(C)C)c(O)c(C(C)(C)C)c1)Sc1cc(C(C)(C)C)c(O)c(C(C)(C)C)c1` [PROBUCOL]: the Activity worked out at 10% in assay [1] and 92% in assay [2].

With `CCOP(=O)(/C=C/c1ccc(O)cc1)OCC`, the Activity in assay [1] is listed as 77.6%; in assay [2], 65.3%.

For `Cc1c(C)c2c(c(C)c1O)CC[C@@](C)(CCC[C@H](C)CCC[C@H](C)CCCC(C)C)O2` [ALPHA-TOCOPHEROL], the Activity stood at 55% in assay [1] and 29% in assay [2].

With `CCOP(=O)(/C=C/c1ccc(O)c(OC)c1)OCC`, the values for the Activity in assay [1] and in assay [2] were 32.3% and 75.7%, respectively.

As to `CCOP(=O)(O)/C=C/c1ccc(O)cc1`, the Activity in assay [1] amounted to 101%; in assay [2], 13.3%.

On to `CC(=O)NCCSC(=O)/C=C/c1ccc(O)cc1`, for which the Activity in assay [1] is listed as 95.6%; in assay [2], 22.6%.

Turning to `CCOP(=O)(O)/C=C/c1cc(OC)c(O)c(OC)c1`, the results for the Activity in assay [1] and in assay [2] were 16% and 45%, respectively.

For `COc1cc(/C=C/C(=O)SCCNC(C)=O)ccc1O`, the Activity is given as 40.3% in assay [1] and 69.3% in assay [2].

Turning to `COc1ccc(/C=C/C(=O)Nc2ccccn2)cc1OC`, the Activity in assay [1] is given as 100%; in assay [2], 20.7%.

Consider `COc1ccc(/C=C/C(=O)SCCNC(C)=O)cc1`, for which the Activity in assay [1] is 109%; in assay [2], 21.7%.

`COc1cc(/C=C/C(=O)SCCNC(C)=O)cc(OC)c1O`: the Activity in assay [3] is 18%; in assay [1], 12.7%; in assay [2] it was 88.7%; in assay [4], 8%.

As to `CCOP(=O)(/C=C/c1cc(OC)c(O)c(OC)c1)OCC`, the Activity came to 13% in assay [1] and 81% in assay [2].

Take `COc1cccc(/C=C/C(=O)Nc2ccccn2)c1`: the Activity in assay [1] came to 61.3%; in assay [2], 48.7%.

With `CCOP(=O)(O)/C=C/c1ccc(O)c(OC)c1`, the Activity in assay [1] is 52.7%; in assay [2], 21.7%.
